The record followed here is ChEMBL document CHEMBL1155539, “Discovery of 4-[1-[([1-[4-(trifluoromethyl)benzyl]-1H-indol-7-yl]carbonyl)amino]cyclopropyl]benzoic acid (MF-766), a highly potent and selective EP4 antagonist for treating inflammatory pain” (Bioorg Med Chem Lett, 2010).

For orientation: Ki means a measure of affinity in units of concentration, obtained from inhibition or displacement. The bioavailability is dose-corrected exposure relative to a reference, in per cent.

The target in series [1] is T1, Prostaglandin D2 receptor (Homo sapiens, UniProt Q13258).
T1 sequence (Q13258 whole entry): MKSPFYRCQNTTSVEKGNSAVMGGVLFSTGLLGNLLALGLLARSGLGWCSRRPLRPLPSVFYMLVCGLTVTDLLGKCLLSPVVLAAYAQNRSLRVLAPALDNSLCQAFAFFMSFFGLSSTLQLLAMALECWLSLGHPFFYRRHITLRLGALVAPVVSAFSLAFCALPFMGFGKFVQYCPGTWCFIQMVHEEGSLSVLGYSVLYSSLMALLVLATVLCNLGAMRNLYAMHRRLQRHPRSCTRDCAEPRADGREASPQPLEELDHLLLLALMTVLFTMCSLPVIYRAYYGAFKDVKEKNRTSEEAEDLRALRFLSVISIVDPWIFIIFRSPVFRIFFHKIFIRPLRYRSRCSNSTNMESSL
Description: Displacement of [3H]PGD2 from human Prostanoid DP1 receptor expressed in HEK293-EBNA cells after 60 mins by scintillation counting. It counts as cell-based.

The target in series [2] is T2, Prostaglandin D2 receptor 2 (Homo sapiens, UniProt Q9Y5Y4).
T2 sequence (Q9Y5Y4 whole entry): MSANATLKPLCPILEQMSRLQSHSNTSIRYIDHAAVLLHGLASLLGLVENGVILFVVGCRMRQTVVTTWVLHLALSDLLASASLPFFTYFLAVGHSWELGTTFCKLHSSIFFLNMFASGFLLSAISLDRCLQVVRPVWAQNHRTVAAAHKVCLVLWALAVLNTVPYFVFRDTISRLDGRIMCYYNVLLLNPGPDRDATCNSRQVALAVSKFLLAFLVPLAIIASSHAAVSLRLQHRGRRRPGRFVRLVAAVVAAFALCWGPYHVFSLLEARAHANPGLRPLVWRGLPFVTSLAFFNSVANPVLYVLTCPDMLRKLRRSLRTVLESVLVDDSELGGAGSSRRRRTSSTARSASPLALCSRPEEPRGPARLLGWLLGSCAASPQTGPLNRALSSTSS
Description: Displacement of [3H]PGD2 from human Prostanoid DP2 receptor expressed in HEK293-EBNA cells after 60 mins by scintillation counting. The series is classed as cell-based. (In general: In a radioligand displacement assay an active substance lowers the binding of a labelled ligand.)

Series [3] addresses Prostaglandin F2-alpha receptor (Homo sapiens, UniProt P43088). Description: Displacement of [3H]PGF2alpha from human prostanoid FP receptor expressed in HEK293-EBNA cells after 60 mins by scintillation counting. It counts as cell-based.
The target of series [4] is T3, Prostaglandin E2 receptor EP1 subtype (Homo sapiens, UniProt P34995).
T3 sequence (P34995 whole entry): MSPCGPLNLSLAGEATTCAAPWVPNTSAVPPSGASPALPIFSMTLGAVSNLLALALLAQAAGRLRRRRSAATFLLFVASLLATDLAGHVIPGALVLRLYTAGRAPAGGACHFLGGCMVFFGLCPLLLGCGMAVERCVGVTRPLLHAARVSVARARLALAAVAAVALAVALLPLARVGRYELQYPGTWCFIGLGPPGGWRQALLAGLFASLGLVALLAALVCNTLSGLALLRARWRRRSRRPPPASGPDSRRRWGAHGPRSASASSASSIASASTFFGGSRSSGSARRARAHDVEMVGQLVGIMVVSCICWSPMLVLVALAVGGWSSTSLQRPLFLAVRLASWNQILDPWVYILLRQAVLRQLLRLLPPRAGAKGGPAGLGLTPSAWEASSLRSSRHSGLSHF
Description: Displacement of [3H]PGE2 from human prostanoid EP1 receptor expressed in HEK293-EBNA cells after 60 mins by scintillation counting. It counts as cell-based.

The nature of series [5]: Volume of distribution in Beagle dog at 1 mg/kg, iv and 4 mg/kg, po. The conditions noted are these: in vivo.
In the next series the test system is Rattus norvegicus. Description: Antiinflammatory activity in rat assessed as inhibition of complete Freund's adjuvant-induced secondary paw swelling at 0.001 to 1 mg/kg administered daily once 9 days after adjuvant challenge measured on day 18. It counts as functional. More on the design: scale not given: the % may be the effect or the level left. The conditions noted are these: dose mg/kg 0.001-1. In a few lines:
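Rat adjuvant-induced arthritis model with daily dosing in mg/kg/day. Dose groups were 0, 0.001, 0.01, 0.1 and 1 mg/kg, plus a non-AIA control group. Primary and secondary paw swelling were scored as % inhibition relative to vehicle-treated arthritic rats, and ED50 was estimated from the dose–response.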

A short description of series [6]: Bioavailability in Sprague-Dawley rat at 5 mg/kg, iv and 20 mg/kg, po. The series is classed as ADME, organism-based. The conditions noted are these: in vivo. In a few lines:
(§1)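 Sprague-Dawley rats dosed iv at 5 mg/kg and po at 20 mg/kg. The iv group was n = 2 males given the free acid in 60% PEG 200 at 1 mL/kg. PK parameters were derived from plasma levels.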

The nature of series [7]: Volume of distribution in Sprague-Dawley rat at 5 mg/kg, iv and 20 mg/kg, po. The conditions noted are these: in vivo. The series is classed as ADME, organism-based. In a few lines:
as §1

Prostaglandin F2-alpha receptor, sequence (P43088 whole entry): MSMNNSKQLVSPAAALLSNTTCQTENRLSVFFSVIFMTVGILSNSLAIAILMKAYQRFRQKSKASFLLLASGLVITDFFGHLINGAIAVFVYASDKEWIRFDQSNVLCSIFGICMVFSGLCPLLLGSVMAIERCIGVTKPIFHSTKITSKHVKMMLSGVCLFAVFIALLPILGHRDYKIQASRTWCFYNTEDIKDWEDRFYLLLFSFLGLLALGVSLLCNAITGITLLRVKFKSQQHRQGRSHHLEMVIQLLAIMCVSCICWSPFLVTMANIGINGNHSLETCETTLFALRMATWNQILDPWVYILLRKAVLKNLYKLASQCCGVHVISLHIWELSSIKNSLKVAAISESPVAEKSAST

Take `O=C(O)c1ccc(C2(NC(=O)c3cccc4ccn(Cc5ccc(C(F)(F)F)cc5)c34)CC2)cc1`: the Ki in series [1] was 1.65 µM; in series [2], greater than 21 µM; in series [3], 6.4 µM; in series [4], 20 µM. Further, the Vd in series [5] was 0.8 L/kg; in series [7], 1 L/kg. In addition, in the series with Rattus norvegicus, the Activity was 100%. The compound also registered a bioavailability in series [6] of 86%.
